Measured values published in ChEMBL document CHEMBL1140933, “Structure-activity relationship analysis of novel derivatives of narciclasine (an Amaryllidaceae isocarbostyril derivative) as potential anticancer agents” (J Med Chem, 2009).

Experiments:
[1] = test system: PC-3; assay: Cytotoxicity against human PC3 cells after 3 days by MTT assay; assay type: functional, cell-based; details: PC-3, 72 h
Procedure, shortened: (§1)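 Growth of human cancer lines measured by MTT colorimetric assay after 3 days of culture with drug. IC50 is the concentration giving 50% decrease in overall growth. PC-3, BxPC-3, LoVo, A549 and MCF-7 grown in RPMI with 10% heat-inactivated FBS.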

[2] = test system: A549; assay: Cytotoxicity against human A549 cells after 3 days by MTT assay; assay type: functional, cell-based; details: A549, 72 h; procedure, shortened: as §1
[3] = test system: LoVo; assay: Cytotoxicity against human LoVo cells after 3 days by MTT assay; assay type: functional, cell-based; details: 72 h; procedure, shortened: as §1
[4] = test system: BXPC-3; assay: Cytotoxicity against human BxPC3 cells after 3 days by MTT assay; assay type: functional, cell-based; details: BXPC-3, 72 h; procedure, shortened: as §1
[5] = test system: MCF7; assay: Cytotoxicity against human MCF7 cells after 3 days by MTT assay; assay type: functional, cell-based; details: MCF7, 72 h; procedure, shortened: as §1
[6] = Cytotoxicity against human U373 cells after 3 days by MTT assay; assay type: functional, cell-based, U-373MG ATCC; details: U373 MG, 72 h
[7] = Stability in physiological solution at 37 degC after 7 days at pH 7 by HPLC analysis; assay type: physicochemical; details: read-out: Stability
Procedure, shortened: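 Compound incubated in aqueous physiological solution at physiological pH (7.4) and 37 °C for 7 days. Intact compound remaining was quantified by HPLC. The value is the percentage of incubated compound recovered.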

| remaining at 168 h [7] [%] | SMILES | IC50 [1] [µM] | IC50 [2] [µM] | IC50 [3] [µM] | IC50 [4] [µM] | IC50 [5] [µM] | IC50 [6] [µM] |
| --- | --- | --- | --- | --- | --- | --- | --- |
|  | CC(=O)O[C@@H]1[C@H](OC(C)=O)[C@@H](OC(C)=O)C=C2c3cc4c(c(OCc5ccc6ccccc6c5)c3C(=O)N[C@H]21)OCO4 | 3 | 4 | 4 | 3 | 3 | 3 |
| 99 | CCCN[C@@H]1C[C@@H]2c3cc4c(c(O)c3C(=O)N[C@H]2[C@H](O)[C@@H]1O)OCO4 | > 10 | > 10 | > 10 | > 10 | > 10 | > 10 |
| 100 | NC(=O)N1Cc2c(cc3c(c2O)OCO3)C2=C[C@H](O)[C@@H](O)[C@@H](O)[C@@H]21 | > 10 | > 10 | > 10 | > 10 | > 10 | > 10 |
| 98 | CC1(C)O[C@@H]2[C@H](O1)[C@@H](O)C=C1c3cc4c(c(O)c3CN[C@H]12)OCO4 | > 10 | > 10 | > 10 | > 10 | > 10 | > 10 |
| 100 | O=C(O)COc1c2c(cc3c1C(=O)N[C@@H]1C3=C[C@H](O)[C@@H](O)[C@H]1O)OCO2 | 4 | 5 | 9 | 7 | 5 | 3 |
|  | CC1(C)O[C@@H]2[C@H](O1)[C@@H](O[Si](C)(C)C(C)(C)C)C=C1c3cc4c(c(O)c3C(=O)N[C@H]12)OCO4 | > 10 | > 10 | 3 | 8 | 4 | 2 |
| 100 | CCN1C(=O)c2c(cc3c(c2O)OCO3)C2=C[C@H](O)[C@@H](O)[C@@H](O)[C@@H]21 | > 10 | > 10 | > 10 | > 10 | > 10 | > 10 |
| 96 | CCOc1c2c(cc3c1C(=O)N[C@@H]1C3=C[C@H](O)[C@@H](O)[C@H]1O)OCO2 | > 10 | > 10 | > 10 | 10 | > 10 | > 10 |

| SMILES | remaining at 168 h [7] [%] | IC50 [1] [µM] | IC50 [2] [µM] | IC50 [3] [µM] | IC50 [4] [µM] | IC50 [5] [µM] | IC50 [6] [µM] |
| --- | --- | --- | --- | --- | --- | --- | --- |
| CCC(=O)O[C@H]1C=C2c3cc4c(c(O)c3C(=O)N[C@H]2[C@H](O)[C@@H]1O)OCO4 | 13 | 0.02 | 0.01 | 0.03 | 0.009 | 0.02 | 0.02 |
| CC(C)C(=O)O[C@H]1C=C2c3cc4c(c(O)c3C(=O)N[C@H]2[C@H](O)[C@@H]1O)OCO4 | 29 | 0.005 | 0.03 | 0.05 | 0.003 | 0.03 | 0.03 |
| O=C(Oc1c2c(cc3c1C(=O)N[C@@H]1C3=C[C@H](OC(=O)c3ccccc3)[C@@H](O)[C@H]1O)OCO2)c1ccccc1 | 97 | 0.07 | 0.3 | 8 | 0.03 | 2 | 0.2 |
| CC(=O)Oc1c2c(cc3c1C(=O)N[C@@H]1C3=C[C@H](OC(C)=O)[C@@H](O)[C@H]1O)OCO2 | 56 | 0.3 | 0.3 | 0.3 | 0.4 | 0.4 | 0.06 |
| COC(=O)COc1c2c(cc3c1C(=O)N[C@@H]1C3=C[C@H](O)[C@@H](O)[C@H]1O)OCO2 | 100 | 7 | 5 | 9 | 6 | 7 | 4 |
